Screening data (PubChem)
DENV2 CPE rescue = inhibitors of DENV2 cytopathic effect; hit rate 1.7% among 350,000; DENV2-infected cells, cytopathic effect rescue, plate reader; CPE inhibition, % at 9.99 µM; AID 651640; in the data active = CPE inhibition above about 20%, passing the limit was not always enough; inconclusive = no clear call, values can overlap the other calls; tested in BHK-21 cells;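 also: 0% = median of neutral control wells and 100% = median of positive control wells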
S100A4 inh HTS = S100A4-myosin IIA interaction inhibition. inhibition, % at 10.7 µM. P26447. hit rate 0.14% among 360,000. S100A4/TAMRA-MyoIIA peptide fluorescence polarization;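 active = mean inhibition of at least 70% across replicates, with every replicate also reaching that level; inconclusive = mean inhibition reaches 70% but some replicates fall short; inactive = mean inhibition below 70%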
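assay system = human S100A4 monomer with TAMRA-labelled myosin IIA peptide | also added = labelled myosin peptide probe, 5 nM | incubation = 5 min between mix addition and reading | control set = DMSO and TFP controls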
Xi reactivation = activators of X-chromosome reactivation in mouse fibroblasts. hit rate 0.055% among 360,000. XiGFP mouse fibroblasts, % GFP-positive cells imaging, 3 d; cells co-treated with 5-aza-dC sensitizer; scaled so ellipticine positive control = 100%. activation, % at 7.58 µM;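 active = mean normalized replicate activation at least 10% and every replicate at or above 10%; inconclusive = only one of the two criteria met; inactive = mean below 10% and not all replicates reach 10%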;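 also: 0% = median of on-plate neutral control wells and 100% = ellipticine 6 µM median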
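System: 68-5-11 XiGFP fibroblast line; Timing: 3 days compound exposure; Compound dosing: one concentration, pinned; Benchmarks: positive control ellipticine, 6 µM final; Buffer or medium: DMEM containing 5-aza-dC.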
E-sel inducer = E-selectin induction on HUVECs; activation, % at 7.58 µM; hit rate 0.37% among 260,000; P16581; HUVEC E-selectin immunofluorescence imaging; normalized: neutral wells 0, TNF-alpha wells 100;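 active = mean E-selectin-positive cell signal at least 10% of the positive control, reached in at least 60% of replicates, without over 20% cell loss; inconclusive = no rule given, readout overlaps actives, possibly toxicity-flagged; inactive = the rest, including those meeting only one limit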
Target sequence (P16581 whole entry, looked up): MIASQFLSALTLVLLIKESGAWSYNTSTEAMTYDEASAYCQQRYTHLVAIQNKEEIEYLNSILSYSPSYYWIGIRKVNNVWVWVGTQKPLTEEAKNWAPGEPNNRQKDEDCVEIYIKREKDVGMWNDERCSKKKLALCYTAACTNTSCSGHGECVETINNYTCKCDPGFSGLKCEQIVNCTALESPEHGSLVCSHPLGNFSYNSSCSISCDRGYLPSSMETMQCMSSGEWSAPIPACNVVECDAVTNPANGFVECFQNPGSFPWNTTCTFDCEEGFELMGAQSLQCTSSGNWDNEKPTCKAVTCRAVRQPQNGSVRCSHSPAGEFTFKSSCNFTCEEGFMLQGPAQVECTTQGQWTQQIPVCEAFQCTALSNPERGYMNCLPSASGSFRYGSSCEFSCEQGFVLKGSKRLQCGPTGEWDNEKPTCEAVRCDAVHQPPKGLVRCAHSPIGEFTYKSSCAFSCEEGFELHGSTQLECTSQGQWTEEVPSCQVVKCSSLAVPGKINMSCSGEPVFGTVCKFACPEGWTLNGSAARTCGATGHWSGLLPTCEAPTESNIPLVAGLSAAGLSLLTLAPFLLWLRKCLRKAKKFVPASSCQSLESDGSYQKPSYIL
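Test system: HUVEC | Signal: Immunofluorescence imaging | Read-out: Percent E-selectin-positive cells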
The depositor's hits bear a star; u = inconclusive; x = not tested or not shown; ! = repeats disagree. An excerpt weighted towards active compounds, which were near 2% of everything screened.

SMILES	DENV2 CPE rescue	S100A4 inh HTS	Xi reactivation	E-sel inducer
C[C@H]1CN([C@@H](C)CO)C(=O)Cc2cc(NC(=O)c3ccncc3)ccc2O[C@@H]1CN(C)S(=O)(=O)c1cccs1	-3	-2	-1	x
CCOC(=O)N1CCN(C(=O)c2c(-c3ccccc3)noc2C)CC1	8	-3	0	x
C[C@H]1CN([C@@H](C)CO)C(=O)c2cc(NC(=O)CCC(F)(F)F)ccc2O[C@H]1CN(C)CC1CCCCC1	-6	-6	-1	x
O=C(Nc1cccnc1)c1ccc(Cl)c(S(=O)(=O)N2CCc3ccccc32)c1	3	-1	0	2
CCc1ccc(N2CC(C(=O)Nc3ccccc3N3CCCC3)CC2=O)cc1 (stereo not drawn)	1	-4	0	0
CCc1ccc(/C=N/NC(=O)c2cc(-c3cccc([N+](=O)[O-])c3)n[nH]2)cc1	-3	0	0	x
CCOC(=O)C1(Cc2ccccc2C)CCCN(C(=O)c2ccnn2C)C1 (stereo not drawn)	-3	1	0	114*
COc1ccc(N2C(=O)/C(=C\c3ccco3)N=C2SCC(=O)N(C(C)C)C(C)C)cc1Cl	x	x	0	x
Cc1nc(N)c(CC(Br)CBr)c(Cl)n1 (stereo not drawn)	u	-1	0	x
O=C(CC1S/C(=N/N=C2CCCCCC2)NC1=O)Nc1ccccc1F (stereo not drawn)	-1	-1	0	0
CCN(C[C@H]1N[C@@](C)(C(=O)OC)[C@H]2C(=O)N(C)C(=O)[C@@H]12)C(=O)c1ccc(C)cc1	u	-1	0	0
Cc1ccn2cc(CNS(=O)(=O)c3cccs3)nc2c1	0	2	0	x
COc1ccc(/C=N/n2c(C)nc3ccccc3c2=O)cc1	5	-6	0	31*
COc1ccccc1NC(=O)N1C[C@H]2[C@@H](c3ccccc31)[C@H](CO)N2C(C)=O	20*	-6	0	0
Cc1ccc(C2=NOC(C)(c3nnc(-c4ccncc4)o3)C2)cc1 (stereo not drawn)	58*	-8	0	0
O=C(NCC(c1ccco1)N1CCc2ccccc21)c1c(F)cccc1F (stereo not drawn)	63*	-5	0	0
O=C(C1CC1)N1CC[C@H]2[C@H](CO)Nc3ccc(-c4ccc(F)cc4)cc3[C@H]21	3	9	0	0
C[C@H](CO)N1C[C@H](C)[C@@H](CN(C)C(=O)Nc2ccc3c(c2)OCO3)Oc2c(NS(=O)(=O)c3ccc(F)cc3)cccc2C1=O	48*!	-31	0	1
N#Cc1cc(Br)ccc1N=C1CCCN1c1ccccc1	24*	-3	0	x
C[C@@H]1CN([C@H](C)CO)C(=O)c2cc(NC(=O)Nc3cccc4ccccc34)ccc2O[C@@H](C)CCCCO[C@H]1CN(C)Cc1ccc(Cl)c(Cl)c1	-4	-12	0	0
COc1ccc(CN2[C@@H](CC(C)=O)c3cc(C(F)(F)F)ccc3S2(=O)=O)cc1	x	x	0	1
CC(NC(=O)CN1C(=O)NC2(CCCCC2)C1=O)c1ccc(S(N)(=O)=O)cc1 (stereo not drawn)	-2	-2	0	0
O=C(NCc1ccc(F)cc1)c1ccc[nH]1	x	0	0	1
C[C@H](CO)N1C[C@H](C)[C@@H](CN(C)CC2CC2)Oc2ccc(NS(=O)(=O)c3cn(C)cn3)cc2C1=O	33*	5	0	0
C[C@@H]1CCCCO[C@@H](CN(C)S(=O)(=O)c2cn(C)cn2)[C@@H](C)CN([C@H](C)CO)C(=O)c2cc(NS(=O)(=O)c3cccs3)ccc2O1	30*	8	0	0
SMILES	DENV2 CPE rescue	S100A4 inh HTS	Xi reactivation	E-sel inducer
O=C(CN(Cc1ccccc1)C1=NCCS1)c1ccccc1	39*	0	0	x
CCOC(=O)N1CCN(c2c(N3CCN(c4ccc(OC)cc4)CC3)c(=O)c2=O)CC1	-3	0	0	-1
O=C1Cc2cc(S(=O)(=O)N3CCNCC3)ccc2N1	34*	5	0	-1
CCC(CO)Oc1cc(NC(=O)c2ccc(OC)cc2)c2ncn(C(C)C)c2c1 (stereo not drawn)	u	10	0	0
C[C@@H]1CN([C@H](C)CO)C(=O)c2cc(NC(=O)Cc3ccccc3)ccc2O[C@H]1CN(C)C(=O)NC1CCCCC1	-8	7	0	71*
CC(C)CCNC(=O)c1cc2c(s1)-c1ccccc1S(=O)(=O)C2	-6	5	0	0
C[C@H](CO)N1C[C@H](C)[C@@H](CN(C)C(=O)NC2CCCCC2)Oc2ccc(NS(C)(=O)=O)cc2C1=O	29*!	-3	-1	0
C[C@@H]1CN([C@H](C)CO)C(=O)c2cc(NC(=O)Nc3ccc4c(c3)OCO4)ccc2O[C@@H](C)CCCCO[C@@H]1CN(C)C(=O)CCC(F)(F)F	-6	57	0	0
CCCC#Cc1cnc2c(c1)C(=O)N([C@H](C)CO)C[C@H](C)[C@H](CN(C)C(=O)C1CCC1)O2	23*	-3	0	0
COc1cc(NC(=O)CC(C)n2ccnc2)cc(OC)c1 (stereo not drawn)	2	42	0	0
COc1ccc(S(=O)(=O)N(C)C[C@H]2OCCCC[C@H](C)Oc3ccc(NC(=O)Nc4c(C)noc4C)cc3C(=O)N([C@H](C)CO)C[C@@H]2C)cc1	67*	1	0	0
Cn1cc(/C=C/c2cc[n+](C)cc2)c2cc(Cl)ccc21	12	-8	49*	x
O=C(c1ccco1)N1CCN(C(=O)C2CC2)CC1	-9	4	0	37*
COc1ccccc1-c1nnc2sc(-c3ccc(N(C)C)cc3)nn12	42*	12	0	x
CC(C)NC(=O)Nc1ccc2c(c1)CC(=O)N([C@H](C)CO)C[C@@H](C)[C@@H](CN(C)Cc1ccc(C(=O)O)cc1)O2	68*	-12	0	18
Cc1c(C(=O)Nc2cccc(F)c2)cnn1-c1ccccc1	50*	4	0	x
C=C1C[C@H](O[C@@H]2O[C@H](CO)[C@@H](O)[C@H](O)[C@H]2O)[C@@H]2[C@H](OC(=O)[C@H]2C)[C@H]2[C@H](C)[C@H](O)C[C@@H]12	55*	-4	0	0
CCCCCC(=O)N1C[C@@H](O)[C@H](n2cc(COC(=O)c3ccccc3)nn2)C[C@@H]1c1ccc(C)cc1	74*	-8	0	0
CCC(=O)Nc1ccc(NC(=O)CSc2nnnn2C2CCCC2)cc1C	-4	7	0	x
C[C@@H]1CN([C@H](C)CO)C(=O)Cc2cc(NC(=O)CCCCCC(=O)Nc3ccccc3N)ccc2O[C@H]1CN(C)Cc1ccc2c(c1)OCO2	-8	1	1	7
O=C(O)CSCC(=O)N1CCCCC1	x	-3	0	2
C[C@@H]1CN([C@H](C)CO)C(=O)Cc2cc(NC(=O)Nc3cccc4ccccc34)ccc2O[C@@H]1CN(C)S(=O)(=O)c1cccs1	-5	x	0	4
